From ChEMBL document CHEMBL4610098, “Isolation and Synthesis of Veranamine, an Antidepressant Lead from the Marine Sponge Verongula rigida” (J Nat Prod, 2020)
The source made the active and inactive calls.

What was measured:
Mus musculus = assay: Antidepressant activity in Swiss Webster (Harlan) mouse assessed as decrease in immobility time at 20 mg/kg, ip after 30 mins by forced swim test; format: functional, organism-based
Outline: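 Mice housed five per cage on 12 h light/dark cycle, randomized (n = 6–10/group), given i.p. dose in saline, 10% ethanol or 10% ethanol/1% DMSO vehicle; desipramine 20 mg/kg as reference. Directly after 30 min locomotor session, each mouse placed in water-filled cylinder (8 cm depth, 25 °C), videotaped 6 min; immobility over final 4 min timed by three observers, averaged.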

Histamine H1 receptor = Histamine H1 receptor (Homo sapiens, UniProt P35367); assay: Binding affinity to histamine H1 receptor (unknown origin)
D(1B) dopamine receptor = D(1B) dopamine receptor (Homo sapiens, UniProt P21918); assay: Binding affinity to dopamine D5 receptor (unknown origin)
D(3) dopamine receptor = D(3) dopamine receptor (Homo sapiens, UniProt P35462); assay: Binding affinity to dopamine D3 receptor (unknown origin)
Sequence of D(3) dopamine receptor (P35462 whole entry): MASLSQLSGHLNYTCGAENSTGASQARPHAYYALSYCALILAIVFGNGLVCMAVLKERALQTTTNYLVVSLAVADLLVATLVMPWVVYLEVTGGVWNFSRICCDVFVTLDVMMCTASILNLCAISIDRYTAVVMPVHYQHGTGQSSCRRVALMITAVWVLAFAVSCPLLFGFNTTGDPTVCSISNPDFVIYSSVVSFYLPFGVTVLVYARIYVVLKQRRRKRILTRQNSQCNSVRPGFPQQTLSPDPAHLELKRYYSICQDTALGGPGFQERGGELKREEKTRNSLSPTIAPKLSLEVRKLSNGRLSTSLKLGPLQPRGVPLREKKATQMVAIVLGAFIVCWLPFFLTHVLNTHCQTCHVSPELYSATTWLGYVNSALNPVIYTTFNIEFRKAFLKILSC

[1] = biological target: 5-hydroxytryptamine receptor 1E (Homo sapiens, UniProt P28566); assay: Binding affinity to 5HT1E receptor (unknown origin)
Sequence of 5-hydroxytryptamine receptor 1E (P28566 whole entry): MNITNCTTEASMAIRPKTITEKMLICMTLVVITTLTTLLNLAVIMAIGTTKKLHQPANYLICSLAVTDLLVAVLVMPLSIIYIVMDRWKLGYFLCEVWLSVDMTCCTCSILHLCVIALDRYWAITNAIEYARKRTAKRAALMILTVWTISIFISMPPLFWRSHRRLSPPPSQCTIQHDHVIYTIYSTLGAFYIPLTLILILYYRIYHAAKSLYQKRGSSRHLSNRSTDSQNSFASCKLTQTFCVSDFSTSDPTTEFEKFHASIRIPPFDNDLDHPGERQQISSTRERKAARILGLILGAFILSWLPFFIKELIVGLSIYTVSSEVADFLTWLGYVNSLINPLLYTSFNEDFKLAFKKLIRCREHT

[2] = biological target: Alpha-1B adrenergic receptor (Homo sapiens, UniProt P35368); assay: Binding affinity to adrenoceptor alpha 1B (unknown origin)
[3] = biological target: Muscarinic acetylcholine receptor M2 (Homo sapiens, UniProt P08172); assay: Binding affinity to muscarinic acetylcholine receptor M2 (unknown origin)
[4] = biological target: Alpha-2B adrenergic receptor (Homo sapiens, UniProt P18089); assay: Binding affinity to adrenoceptor alpha 2B (unknown origin)
[5] = biological target: 5-hydroxytryptamine receptor 6 (Homo sapiens, UniProt P50406); assay: Binding affinity to 5HT6 receptor (unknown origin)
[6] = biological target: 5-hydroxytryptamine receptor 1D (Homo sapiens, UniProt P28221); assay: Binding affinity to 5HT1D receptor (unknown origin)
Sequence of 5-hydroxytryptamine receptor 1D (P28221 whole entry): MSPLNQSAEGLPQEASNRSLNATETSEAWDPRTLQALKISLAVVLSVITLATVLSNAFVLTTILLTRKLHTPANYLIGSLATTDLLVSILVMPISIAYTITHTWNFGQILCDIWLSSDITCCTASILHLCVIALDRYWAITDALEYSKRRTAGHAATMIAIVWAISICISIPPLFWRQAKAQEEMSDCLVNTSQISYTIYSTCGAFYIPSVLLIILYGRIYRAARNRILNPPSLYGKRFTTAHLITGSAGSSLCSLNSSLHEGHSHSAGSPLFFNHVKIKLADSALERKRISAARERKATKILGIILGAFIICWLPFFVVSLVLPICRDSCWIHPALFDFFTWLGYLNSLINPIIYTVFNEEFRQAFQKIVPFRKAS

[7] = biological target: Alpha-2C adrenergic receptor (Homo sapiens, UniProt P18825); assay: Binding affinity to adrenoceptor alpha 2C (unknown origin)
[8] = Effect on locomotor activity in Swiss Webster (Harlan) mouse at 20 mg/kg, ip after 30 mins by automated activity monitoring system based assay; format: ADME, organism-based; settings: in vivo, 0.5 h
Outline: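 Mice in groups of five, 12 h light/dark, randomized (n = 6–10/group), dosed i.p. in saline, 10% ethanol or 10% ethanol/1% DMSO vehicle, desipramine 20 mg/kg reference. Each mouse put in Plexiglas enclosure right after injection; photobeam interruptions recorded for 30 min, with counts from the last 10 min quantified and analyzed.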

[9] = biological target: T1, 5-hydroxytryptamine receptor 7 (Homo sapiens, UniProt P34969); assay: Binding affinity to 5HT7 receptor (unknown origin)
T1 sequence (P34969 whole entry): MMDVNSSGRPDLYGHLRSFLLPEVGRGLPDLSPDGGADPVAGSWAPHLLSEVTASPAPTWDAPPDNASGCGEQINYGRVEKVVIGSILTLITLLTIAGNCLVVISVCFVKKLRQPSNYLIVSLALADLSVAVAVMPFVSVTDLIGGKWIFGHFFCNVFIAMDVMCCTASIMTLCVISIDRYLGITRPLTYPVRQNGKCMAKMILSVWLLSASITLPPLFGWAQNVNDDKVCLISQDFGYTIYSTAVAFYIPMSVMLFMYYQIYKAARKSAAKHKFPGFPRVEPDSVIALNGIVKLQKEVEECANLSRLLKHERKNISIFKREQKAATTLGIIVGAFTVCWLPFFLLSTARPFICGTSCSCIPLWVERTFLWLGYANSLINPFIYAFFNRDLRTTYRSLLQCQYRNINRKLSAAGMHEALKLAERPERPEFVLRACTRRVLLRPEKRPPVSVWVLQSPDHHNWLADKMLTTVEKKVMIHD

[10] = biological target: T1, 5-hydroxytryptamine receptor 7; assay: Binding affinity to 5HT7A receptor (unknown origin)
[11] = biological target: Alpha-1A adrenergic receptor (Homo sapiens, UniProt P35348); assay: Binding affinity to adrenoceptor alpha 1A (unknown origin)
D(4) dopamine receptor = D(4) dopamine receptor (Homo sapiens, UniProt P21917); assay: Binding affinity to dopamine D4 receptor (unknown origin)
[12] = biological target: Muscarinic acetylcholine receptor M1 (Homo sapiens, UniProt P11229); assay: Binding affinity to muscarinic acetylcholine receptor M1 (unknown origin)
[13] = biological target: 5-hydroxytryptamine receptor 1B (Homo sapiens, UniProt P28222); assay: Binding affinity to 5HT1B receptor (unknown origin)
Sequence of 5-hydroxytryptamine receptor 1B (P28222 whole entry): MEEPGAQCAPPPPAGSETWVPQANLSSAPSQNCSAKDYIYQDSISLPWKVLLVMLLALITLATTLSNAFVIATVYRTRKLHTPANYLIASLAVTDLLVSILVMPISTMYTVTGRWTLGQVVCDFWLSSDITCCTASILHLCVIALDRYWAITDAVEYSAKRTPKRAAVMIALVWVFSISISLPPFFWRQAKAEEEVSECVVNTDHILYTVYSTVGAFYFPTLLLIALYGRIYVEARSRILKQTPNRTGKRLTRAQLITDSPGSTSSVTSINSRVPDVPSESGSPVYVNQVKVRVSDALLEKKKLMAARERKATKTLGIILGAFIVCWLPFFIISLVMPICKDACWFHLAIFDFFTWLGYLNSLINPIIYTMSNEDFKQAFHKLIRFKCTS

[14] = biological target: Sigma non-opioid intracellular receptor 1 (Homo sapiens, UniProt Q99720); assay: Binding affinity to sigma1 receptor (unknown origin)
[15] = biological target: 5-hydroxytryptamine receptor 1A (Homo sapiens, UniProt P08908); assay: Binding affinity to 5HT1A receptor (unknown origin)
[16] = biological target: Beta-1 adrenergic receptor (Homo sapiens, UniProt P08588); assay: Binding affinity to beta1 adrenoceptor (unknown origin)
Sequence of Beta-1 adrenergic receptor (P08588 whole entry): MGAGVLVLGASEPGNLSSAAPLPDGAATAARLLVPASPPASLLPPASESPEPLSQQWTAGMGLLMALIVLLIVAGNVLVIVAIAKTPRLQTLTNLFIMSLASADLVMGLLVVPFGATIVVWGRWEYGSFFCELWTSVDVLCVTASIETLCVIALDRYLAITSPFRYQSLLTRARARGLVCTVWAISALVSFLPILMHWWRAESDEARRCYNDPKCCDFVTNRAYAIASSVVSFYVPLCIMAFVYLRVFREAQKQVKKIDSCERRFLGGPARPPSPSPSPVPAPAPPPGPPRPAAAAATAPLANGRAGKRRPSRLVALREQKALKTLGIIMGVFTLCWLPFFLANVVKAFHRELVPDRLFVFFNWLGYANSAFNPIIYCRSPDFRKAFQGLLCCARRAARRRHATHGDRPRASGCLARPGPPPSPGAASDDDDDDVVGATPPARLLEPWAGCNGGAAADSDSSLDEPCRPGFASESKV

[17] = biological target: Sodium-dependent dopamine transporter (Homo sapiens, UniProt Q01959); assay: Binding affinity to DAT (unknown origin)
Sequence of Sodium-dependent dopamine transporter (Q01959 whole entry): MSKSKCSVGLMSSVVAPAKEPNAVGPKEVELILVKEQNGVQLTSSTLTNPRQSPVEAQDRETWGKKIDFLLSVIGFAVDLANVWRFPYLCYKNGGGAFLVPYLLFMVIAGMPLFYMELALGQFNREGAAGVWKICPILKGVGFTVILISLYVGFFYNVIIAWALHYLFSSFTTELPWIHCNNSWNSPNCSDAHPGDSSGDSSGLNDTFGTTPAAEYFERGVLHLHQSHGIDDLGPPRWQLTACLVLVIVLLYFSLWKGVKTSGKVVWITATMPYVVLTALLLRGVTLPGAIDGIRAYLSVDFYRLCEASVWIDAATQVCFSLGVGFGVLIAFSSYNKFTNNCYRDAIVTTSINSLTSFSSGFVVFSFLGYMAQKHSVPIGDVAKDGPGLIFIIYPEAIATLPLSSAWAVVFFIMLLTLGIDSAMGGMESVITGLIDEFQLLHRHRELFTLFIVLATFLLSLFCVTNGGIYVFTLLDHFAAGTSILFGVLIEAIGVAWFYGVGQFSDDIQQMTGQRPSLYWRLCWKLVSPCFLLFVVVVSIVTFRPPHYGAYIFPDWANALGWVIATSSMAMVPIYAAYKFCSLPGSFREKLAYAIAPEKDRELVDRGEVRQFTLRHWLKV

Histamine H3 receptor = Histamine H3 receptor (Homo sapiens, UniProt Q9Y5N1); assay: Binding affinity to histamine H3 receptor (unknown origin)
Sequence of Histamine H3 receptor (Q9Y5N1 whole entry): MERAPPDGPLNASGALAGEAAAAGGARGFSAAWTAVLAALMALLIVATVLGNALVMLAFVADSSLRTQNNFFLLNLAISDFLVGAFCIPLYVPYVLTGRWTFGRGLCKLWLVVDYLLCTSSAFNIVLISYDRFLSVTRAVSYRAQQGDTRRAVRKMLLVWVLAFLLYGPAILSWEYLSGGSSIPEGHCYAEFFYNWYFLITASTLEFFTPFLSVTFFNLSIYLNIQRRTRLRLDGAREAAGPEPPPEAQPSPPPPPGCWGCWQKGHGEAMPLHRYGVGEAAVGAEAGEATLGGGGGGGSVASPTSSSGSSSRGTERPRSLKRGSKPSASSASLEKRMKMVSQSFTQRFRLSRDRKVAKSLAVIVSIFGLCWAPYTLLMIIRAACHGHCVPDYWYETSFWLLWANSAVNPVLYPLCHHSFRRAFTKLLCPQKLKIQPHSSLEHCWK

[18] = biological target: Sodium-dependent serotonin transporter (Homo sapiens, UniProt P31645); assay: Binding affinity to SERT (unknown origin)
Sequence of Sodium-dependent serotonin transporter (P31645 whole entry): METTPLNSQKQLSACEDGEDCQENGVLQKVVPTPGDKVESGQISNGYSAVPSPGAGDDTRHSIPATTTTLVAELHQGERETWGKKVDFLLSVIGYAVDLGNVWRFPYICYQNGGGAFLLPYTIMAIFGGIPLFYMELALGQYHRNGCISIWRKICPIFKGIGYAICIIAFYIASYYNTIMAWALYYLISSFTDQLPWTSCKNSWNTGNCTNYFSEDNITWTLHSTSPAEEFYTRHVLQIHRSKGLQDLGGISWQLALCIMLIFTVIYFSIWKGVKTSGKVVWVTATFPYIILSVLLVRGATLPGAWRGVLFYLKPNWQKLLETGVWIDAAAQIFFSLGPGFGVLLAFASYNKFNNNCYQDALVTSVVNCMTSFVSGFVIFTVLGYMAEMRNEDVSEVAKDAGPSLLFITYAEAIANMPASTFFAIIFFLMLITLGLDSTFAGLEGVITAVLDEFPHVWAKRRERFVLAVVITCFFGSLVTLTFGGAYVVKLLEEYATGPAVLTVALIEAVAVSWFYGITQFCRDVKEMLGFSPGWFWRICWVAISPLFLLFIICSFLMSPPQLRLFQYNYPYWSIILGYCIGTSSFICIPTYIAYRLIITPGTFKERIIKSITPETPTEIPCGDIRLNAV

[19] = biological target: 5-hydroxytryptamine receptor 3A (Homo sapiens, UniProt P46098); assay: Binding affinity to 5HT3 receptor (unknown origin)
D(2) dopamine receptor = D(2) dopamine receptor (Homo sapiens, UniProt P14416); assay: Binding affinity to dopamine D2 receptor (unknown origin)
[20] = biological target: Sigma intracellular receptor 2 (Homo sapiens, UniProt Q5BJF2); assay: Binding affinity to sigma2 receptor (unknown origin)
[21] = biological target: Muscarinic acetylcholine receptor M5 (Homo sapiens, UniProt P08912); assay: Binding affinity to muscarinic acetylcholine receptor M5 (unknown origin)
[22] = biological target: Sodium-dependent noradrenaline transporter (Homo sapiens, UniProt P23975); assay: Binding affinity to NET (unknown origin)
[23] = biological target: Alpha-2A adrenergic receptor (Homo sapiens, UniProt P08913); assay: Binding affinity to adrenoceptor alpha 2A (unknown origin)
[24] = biological target: 5-hydroxytryptamine receptor 2A (Homo sapiens, UniProt P28223); assay: Binding affinity to 5HT2A receptor (unknown origin)
[25] = biological target: Muscarinic acetylcholine receptor M3 (Homo sapiens, UniProt P20309); assay: Binding affinity to muscarinic acetylcholine receptor M3 (unknown origin)
[26] = biological target: Kappa-type opioid receptor (Homo sapiens, UniProt P41145); assay: Binding affinity to KOR (unknown origin)
Mu-type opioid receptor = Mu-type opioid receptor (Homo sapiens, UniProt P35372); assay: Binding affinity to MOR (unknown origin)
Sequence of Mu-type opioid receptor (P35372 whole entry): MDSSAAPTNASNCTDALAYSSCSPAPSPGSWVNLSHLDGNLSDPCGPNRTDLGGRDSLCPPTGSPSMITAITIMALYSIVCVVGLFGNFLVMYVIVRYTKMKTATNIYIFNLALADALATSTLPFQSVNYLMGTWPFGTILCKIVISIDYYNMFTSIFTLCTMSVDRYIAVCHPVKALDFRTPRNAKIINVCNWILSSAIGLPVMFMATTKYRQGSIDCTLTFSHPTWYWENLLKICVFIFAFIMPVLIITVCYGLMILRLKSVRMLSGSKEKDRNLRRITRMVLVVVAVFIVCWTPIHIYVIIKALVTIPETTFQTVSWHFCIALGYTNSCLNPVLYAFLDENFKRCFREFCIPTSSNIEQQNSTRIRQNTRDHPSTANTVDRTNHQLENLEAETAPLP

Histamine H4 receptor = Histamine H4 receptor (Homo sapiens, UniProt Q9H3N8); assay: Binding affinity to histamine H4 receptor (unknown origin)
[27] = biological target: 5-hydroxytryptamine receptor 2C (Homo sapiens, UniProt P28335); assay: Binding affinity to 5HT2C receptor (unknown origin)
[28] = biological target: 5-hydroxytryptamine receptor 2B (Homo sapiens, UniProt P41595); assay: Binding affinity to 5HT2B receptor (unknown origin)
D(1A) dopamine receptor = D(1A) dopamine receptor (Homo sapiens, UniProt P21728); assay: Binding affinity to dopamine D1 receptor (unknown origin)
[29] = biological target: Delta-type opioid receptor (Homo sapiens, UniProt P41143); assay: Binding affinity to DOR (unknown origin)
[30] = biological target: 5-hydroxytryptamine receptor 5A (Homo sapiens, UniProt P47898); assay: Binding affinity to 5HT5A receptor (unknown origin)
Sequence of 5-hydroxytryptamine receptor 5A (P47898 whole entry): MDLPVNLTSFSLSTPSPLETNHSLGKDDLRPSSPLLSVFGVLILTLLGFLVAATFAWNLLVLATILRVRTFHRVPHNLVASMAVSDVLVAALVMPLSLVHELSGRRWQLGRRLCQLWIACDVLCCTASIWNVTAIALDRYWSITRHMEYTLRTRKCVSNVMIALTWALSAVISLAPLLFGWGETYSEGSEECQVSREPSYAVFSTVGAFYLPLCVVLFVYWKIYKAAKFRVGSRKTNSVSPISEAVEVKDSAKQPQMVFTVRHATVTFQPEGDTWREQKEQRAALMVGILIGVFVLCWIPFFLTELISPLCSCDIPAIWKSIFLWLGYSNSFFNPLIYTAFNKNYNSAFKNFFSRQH

[31] = biological target: Muscarinic acetylcholine receptor M4 (Homo sapiens, UniProt P08173); assay: Binding affinity to muscarinic acetylcholine receptor M4 (unknown origin)
Histamine H2 receptor = Histamine H2 receptor (Homo sapiens, UniProt P25021); assay: Binding affinity to histamine H2 receptor (unknown origin)

Cc1nccc2c1C(C)(C)Nc1cc(Br)ccc1-2
0.39 µM: Ki [28]
0.56 µM: Ki [14]
active: Activity (Mus musculus)
Non-Toxic: Activity [8]
> 10 µM: Ki (Histamine H1 receptor) | Ki (D(1B) dopamine receptor) | Ki (D(3) dopamine receptor) | Ki [1] | Ki [2] | Ki [3] | Ki [4] | Ki [5] | Ki [6] | Ki [7] | Ki [9] | Ki [10] | Ki [11] | Ki (D(4) dopamine receptor) | Ki [12] | Ki [13] | Ki [15] | Ki [16] | Ki [17] | Ki (Histamine H3 receptor) | Ki [18] | Ki [19] | Ki (D(2) dopamine receptor) | Ki [20] | Ki [21] | Ki [22] | Ki [23] | Ki [24] | Ki [25] | Ki [26] | Ki (Mu-type opioid receptor) | Ki (Histamine H4 receptor) | Ki [27] | Ki (D(1A) dopamine receptor) | Ki [29] | Ki [30] | Ki [31] | Ki (Histamine H2 receptor)

CNCCCN1c2ccccc2CCc2ccccc21
active: Activity (Mus musculus)
